Measurements as given in ChEMBL document CHEMBL5724801, “EUbOPEN Chemogenomics Library - Multiplex” (2024).
“And” between values parts separate entries of the source, which are not always exact repeats. Equal entries are not always repeated.

Test system: HEK-293T
Assay: Multiplex assay against HEK293T
Assay type: toxicity, cell-based
Settings: human
Procedure, shortened: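 At seeding, live cells were stained with Hoechst33342, BioTracker Green Microtubule Cytoskeleton Dye, MitoTracker Red and Annexin V Alexa Fluor 680. After compound addition they were imaged on a CQ1 microscope at 37°C and 5% CO2, and CellPathfinder machine-learning gating sorted them into Hoechst high-intensity objects or normal cells, with normal cells further split into healthy, pyknosed or fragmented nuclei and pyknosed cells into mitotic or apoptotic. Tubulin, mitochondrial-mass and membrane-permeability phenotypes are given as per cents of cells with healthy nuclei.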

[1] = 12 h, 1 µM, compound concentration 1 uM
[2] = 12 h, 10 µM, compound concentration 10 uM
[3] = 24 h, 1 µM, compound concentration 1 uM
[4] = 24 h, 10 µM, compound concentration 10 uM
[5] = 48 h, 1 µM, compound concentration 1 uM
[6] = 48 h, 10 µM, compound concentration 10 uM

Cc1cc(C)cc(C(=O)NOCCCCCC(=O)NO)c1
Population Apoptotic (%) [1]: 7.89% and 11.48% | Population Fragmented Nuclei (%) [1]: 1.15% and 1.27% | Population Healthy Nuclei (%) [1]: 55.3% and 21.02% | Population Hoechst High Intensity Objects (%) [1]: 0% and 0.63% | Population Membrane Permeable-Phenotype (%) [1]: 0% and 9.09% | Population Mitochondria Different-Phenotype (%) [1]: 25.91% and 12.12% | Population Mitotic Cells (%) [1]: 92.11% and 88.52% | Population Normal (%) [1]: 100% and 99.37% | Population Pyknosed Nuclei (%) [1]: 43.55% and 77.71% | Population Tubulin-Different-Phenotype (%) [1]: 7.25% and 18.18% | Total Cell Count [1]: 349 and 158 | Population Apoptotic (%) [2]: 9.87% and 7.69% | Population Fragmented Nuclei (%) [2]: 3.28% and 1.65% | Population Healthy Nuclei (%) [2]: 51.34% and 26.92% | Population Hoechst High Intensity Objects (%) [2]: 0.3% and 0% | Population Membrane Permeable-Phenotype (%) [2]: 1.16% and 0% | Population Mitochondria Different-Phenotype (%) [2]: 29.65% and 12.24% | Population Mitotic Cells (%) [2]: 90.13% and 92.31% | Population Normal (%) [2]: 99.7% and 100% | Population Pyknosed Nuclei (%) [2]: 45.37% and 71.43% | Total Cell Count [2]: 336 and 182 | Population Apoptotic (%) [3]: 32.32% and 20.49% | Population Fragmented Nuclei (%) [3]: 0.99% and 2.29% | Population Healthy Nuclei (%) [3]: 74.57% and 28% | Population Hoechst High Intensity Objects (%) [3]: 0.25% and 0.57% | Population Membrane Permeable-Phenotype (%) [3]: 1.66% and 0% | Population Mitochondria Different-Phenotype (%) [3]: 25.5% and 16.33% | Population Mitotic Cells (%) [3]: 67.68% and 79.51% | Population Normal (%) [3]: 99.75% and 99.43% | Population Pyknosed Nuclei (%) [3]: 24.44% and 69.71% | Population Tubulin-Different-Phenotype (%) [3]: 17.88% and 30.61% | Total Cell Count [3]: 406 and 176 | Population Apoptotic (%) [4]: 24.32% and 10.53% | Population Fragmented Nuclei (%) [4]: 3.75% and 3.33% | Population Healthy Nuclei (%) [4]: 73.12% and 33.33% | Population Hoechst High Intensity Objects (%) [4]: 0% | Population Membrane Permeable-Phenotype (%) [4]: 0% and 1.67% | Population Mitotic Cells (%) [4]: 75.68% and 89.47% | Population Normal (%) [4]: 100% | Population Pyknosed Nuclei (%) [4]: 23.12% and 63.33% | Population Tubulin-Different-Phenotype (%) [4]: 4.27% and 1.67% | Total Cell Count [4]: 320 and 180 | Population Apoptotic (%) [5]: 23.33% and 32.22% | Population Fragmented Nuclei (%) [5]: 5.26% and 1.12% | Population Healthy Nuclei (%) [5]: 76.52% and 48.6% | Population Hoechst High Intensity Objects (%) [5]: 1% and 0% | Population Membrane Permeable-Phenotype (%) [5]: 1.59% and 2.3% | Population Mitochondria Different-Phenotype (%) [5]: 50.26% and 32.18% | Population Mitotic Cells (%) [5]: 76.67% and 67.78% | Population Normal (%) [5]: 99% and 100% | Population Pyknosed Nuclei (%) [5]: 18.22% and 50.28% | Total Cell Count [5]: 499 and 179 | Population Apoptotic (%) [6]: 30.43% and 28% | Population Fragmented Nuclei (%) [6]: 3.91% and 6.29% | Population Healthy Nuclei (%) [6]: 63.35% and 36.57% | Population Hoechst High Intensity Objects (%) [6]: 0.35% and 0.57% | Population Membrane Permeable-Phenotype (%) [6]: 3.37% and 0% | Population Mitotic Cells (%) [6]: 69.57% and 72% | Population Normal (%) [6]: 99.65% and 99.43% | Population Pyknosed Nuclei (%) [6]: 32.74% and 57.14% | Population Tubulin-Different-Phenotype (%) [6]: 7.87% and 17.19% | Total Cell Count [6]: 282 and 176

CN1CCN(c2cc(-c3ccccc3)nc(N)n2)CC1
Population Apoptotic (%) [1]: 40% and 34% | Population Fragmented Nuclei (%) [1]: 8% and 5% | Population Healthy Nuclei (%) [1]: 79% and 84% | Population Hoechst High Intensity Objects (%) [1]: 6% | Population Membrane Permeable-Phenotype (%) [1]: 0% | Population Mitochondria Different-Phenotype (%) [1]: 35% and 48% | Population Mitotic Cells (%) [1]: 60% and 65% | Population Normal (%) [1]: 93% | Population Pyknosed Nuclei (%) [1]: 11% and 10% | Population Tubulin-Different-Phenotype (%) [1]: 21% and 16% | Total Cell Count [1]: 383 and 354 | Population Apoptotic (%) [2]: 23% and 36% | Population Fragmented Nuclei (%) [2]: 7% and 6% | Population Healthy Nuclei (%) [2]: 82% and 81% | Population Hoechst High Intensity Objects (%) [2]: 7% and 10% | Population Membrane Permeable-Phenotype (%) [2]: 0% | Population Mitochondria Different-Phenotype (%) [2]: 46% and 63% | Population Mitotic Cells (%) [2]: 76% and 63% | Population Normal (%) [2]: 92% and 89% | Population Pyknosed Nuclei (%) [2]: 9% and 12% | Population Tubulin-Different-Phenotype (%) [2]: 30% and 20% | Total Cell Count [2]: 416 and 296 | Population Apoptotic (%) [3]: 20% and 36% | Population Fragmented Nuclei (%) [3]: 9% | Population Healthy Nuclei (%) [3]: 79% and 82% | Population Hoechst High Intensity Objects (%) [3]: 4% | Population Membrane Permeable-Phenotype (%) [3]: 1% | Population Mitochondria Different-Phenotype (%) [3]: 16% and 24% | Population Mitotic Cells (%) [3]: 79% and 63% | Population Normal (%) [3]: 95% | Population Pyknosed Nuclei (%) [3]: 11% and 8% | Population Tubulin-Different-Phenotype (%) [3]: 12% and 8% | Total Cell Count [3]: 488 and 480 | Population Apoptotic (%) [4]: 44% and 34% | Population Fragmented Nuclei (%) [4]: 13% and 9% | Population Healthy Nuclei (%) [4]: 75% and 79% | Population Hoechst High Intensity Objects (%) [4]: 6% and 9% | Population Membrane Permeable-Phenotype (%) [4]: 0% | Population Mitochondria Different-Phenotype (%) [4]: 32% and 50% | Population Mitotic Cells (%) [4]: 55% and 65% | Population Normal (%) [4]: 93% and 90% | Population Pyknosed Nuclei (%) [4]: 11% | Population Tubulin-Different-Phenotype (%) [4]: 19% and 17% | Total Cell Count [4]: 577 and 378 | Population Apoptotic (%) [5]: 23% and 14% | Population Fragmented Nuclei (%) [5]: 13% | Population Healthy Nuclei (%) [5]: 78% and 80% | Population Hoechst High Intensity Objects (%) [5]: 1% and 2% | Population Membrane Permeable-Phenotype (%) [5]: 1% and 0% | Population Mitochondria Different-Phenotype (%) [5]: 12% and 14% | Population Mitotic Cells (%) [5]: 76% and 85% | Population Normal (%) [5]: 98% and 97% | Population Pyknosed Nuclei (%) [5]: 7% and 6% | Population Tubulin-Different-Phenotype (%) [5]: 12% and 9% | Total Cell Count [5]: 745 and 804 | Population Apoptotic (%) [6]: 16% and 27% | Population Fragmented Nuclei (%) [6]: 17% and 13% | Population Healthy Nuclei (%) [6]: 75% and 81% | Population Hoechst High Intensity Objects (%) [6]: 3% | Population Membrane Permeable-Phenotype (%) [6]: 0% and 1% | Population Mitochondria Different-Phenotype (%) [6]: 25% and 24% | Population Mitotic Cells (%) [6]: 83% and 72% | Population Normal (%) [6]: 96% | Population Pyknosed Nuclei (%) [6]: 6% and 4% | Population Tubulin-Different-Phenotype (%) [6]: 14% and 11% | Total Cell Count [6]: 861 and 645
